Four molecules from ChEMBL document CHEMBL4177557, “Anti-inflammatory Flavan-3-ol-dihydroretrochalcones from Daemonorops draco” (J Nat Prod, 2017) can be followed below.

pIC50: −log10 of the molar value.

As usually defined, the pIC50 is −log10 of the IC50, conventionally taken in molar units.

The test system of assay [1] is Neutrophil. The assay can be described thus: Inhibition of fMLP/CB-induced elastase release in human neutrophils. The class given is functional, cell-based. In a few lines:
(§1)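 Isolated human neutrophils stimulated with fMLP plus cytochalasin B. Superoxide measured as SOD-inhibitable ferricytochrome c reduction. Azurophilic degranulation measured as elastase release. IC50, the concentration giving 50% inhibition, calculated by computer; mean ± SEM, n = 3–5; Student's t test.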

The subject of assay [2] is Neutrophil. Briefly: Inhibition of fMLP/CB-induced superoxide anion production in human neutrophils assessed as SOD-based ferricytochrome c reduction assay. The format is functional, cell-based. In a few lines: as §1

On to `COC1=C(CCC(=O)c2ccccc2)C(=O)[C@@H]2C(=O)[C@H]1[C@H]1c3c(cc(O)c(C)c3OC)O[C@]2(c2ccccc2)[C@@H]1O`, for which the pIC50 with Neutrophil [1] and in the assay with Neutrophil [2] was less than 5.00 throughout.

In the case of `COC1=CC(=O)C(C)=C2O[C@]3(c4ccccc4)Oc4cc(O)c(C)c(OC)c4[C@@H]([C@H]3O)[C@]12CCC(=O)c1ccccc1`, the pIC50 was 5.35 with Neutrophil [1] and 5.51 in the assay with Neutrophil [2].

On to `COC1=CC(=O)[C@]2(C)C(=O)[C@@]1(CCC(=O)c1ccccc1)[C@H]1c3c(cc(O)c(C)c3OC)O[C@]2(c2ccccc2)[C@@H]1O`, for which the pIC50 in the assay on Neutrophil [1] and with Neutrophil [2] was less than 5.00 each time.

`O=c1cc(N2CCOCC2)oc2c(-c3ccccc3)cccc12` [LY-294002]: the pIC50 is 5.82 in the assay with Neutrophil [1] and 6.40 in the assay on Neutrophil [2].
